In ChEMBL document CHEMBL3621047, “Quaternary Indolizidine and Indolizidone Iminosugars as Potential Immunostimulating and Glycosidase Inhibitory Agents: Synthesis, Conformational Analysis, Biological Activity, and Molecular Docking Study” (J Med Chem, 2015):
Calls of active or inactive are those of the source. No cut-off for these calls is given here.

Legend:
Beta-galactosidase = biological target: T1, Beta-galactosidase (Bos taurus, UniProt Q58D55); assay: Inhibition of bovine liver beta-galactosidase using 10 mM p-nitrophenyl-beta-D-galactopyranoside as substrate
T1 sequence (Q58D55 whole entry): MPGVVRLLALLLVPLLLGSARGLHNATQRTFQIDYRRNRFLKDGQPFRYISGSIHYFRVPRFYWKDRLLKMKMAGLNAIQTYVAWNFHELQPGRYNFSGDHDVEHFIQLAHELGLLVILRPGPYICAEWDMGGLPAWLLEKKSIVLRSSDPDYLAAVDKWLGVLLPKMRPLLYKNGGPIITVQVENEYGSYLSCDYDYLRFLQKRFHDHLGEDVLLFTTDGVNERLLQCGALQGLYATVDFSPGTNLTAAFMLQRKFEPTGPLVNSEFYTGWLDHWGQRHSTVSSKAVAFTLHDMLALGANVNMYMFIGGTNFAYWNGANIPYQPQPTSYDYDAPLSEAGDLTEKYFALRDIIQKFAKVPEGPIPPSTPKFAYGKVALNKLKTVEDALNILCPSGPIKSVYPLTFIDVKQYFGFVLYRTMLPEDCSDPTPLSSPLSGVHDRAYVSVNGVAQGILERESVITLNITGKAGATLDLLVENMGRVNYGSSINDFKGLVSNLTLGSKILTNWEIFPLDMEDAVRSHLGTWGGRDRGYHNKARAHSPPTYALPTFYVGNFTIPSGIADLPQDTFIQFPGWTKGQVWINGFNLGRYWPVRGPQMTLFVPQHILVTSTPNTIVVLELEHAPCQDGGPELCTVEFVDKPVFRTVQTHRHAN
How it was run: (§1)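 Enzyme (0.1 U/cm3; A. niger α-galactosidase or bovine liver β-galactosidase) was preincubated with inhibitor for 1 h at 37 °C. Substrate was 10 mM p-nitrophenyl α- or β-D-galactopyranoside in 200 mM sodium acetate, reacted 10 min at 37 °C. The reaction was stopped with 200 mM borate pH 9.8 and released p-nitrophenol read at 420 nm. Ki came from Lineweaver–Burk plots; values are the average of five assays.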

Aspergillus niger = assay: Inhibition of aspergillus niger alpha-galactosidase at 1 mM using 10 mM p-nitrophenyl-alpha-D-galactopyranoside as substrate
How it was run: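 Galactosidase (0.1 U cm−3) was preincubated with compound 1 h at 37 °C. Reaction used 10 mM p-nitrophenyl-α- or β-D-galactopyranoside in 200 mM sodium acetate, 10 min at 37 °C, stopped with 200 mM borate pH 9.8. Read at 420 nm. NI means no 50% inhibition at 1 mM. Five assays averaged.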

[1] = Inhibition of rice alpha-glucosidase using 10 mM p-nitrophenyl-alpha-D-glucopyranoside as substrate; design: species or system Oryza sativa
How it was run: (§2)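 Rice α-glucosidase (0.1 U cm−3) was preincubated with compound 1 h at 37 °C. Reaction used 10 mM p-nitrophenyl-α-D-glucopyranoside in 100 mM phosphate pH 6.8, 10 min at 37 °C, stopped with 0.1 M Na2CO3. p-Nitrophenol was read at 420 nm. Ki came from Lineweaver–Burk plots. Average of five assays.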

[2] = biological target: T2, Alpha-mannosidase (Canavalia ensiformis) (UniProt C0HJB3); assay: Inhibition of jack bean alpha-mannosidase at 1 mM using 10 mM p-nitrophenyl-alpha-D-mannopyranoside as substrate
T2 sequence (whole entry): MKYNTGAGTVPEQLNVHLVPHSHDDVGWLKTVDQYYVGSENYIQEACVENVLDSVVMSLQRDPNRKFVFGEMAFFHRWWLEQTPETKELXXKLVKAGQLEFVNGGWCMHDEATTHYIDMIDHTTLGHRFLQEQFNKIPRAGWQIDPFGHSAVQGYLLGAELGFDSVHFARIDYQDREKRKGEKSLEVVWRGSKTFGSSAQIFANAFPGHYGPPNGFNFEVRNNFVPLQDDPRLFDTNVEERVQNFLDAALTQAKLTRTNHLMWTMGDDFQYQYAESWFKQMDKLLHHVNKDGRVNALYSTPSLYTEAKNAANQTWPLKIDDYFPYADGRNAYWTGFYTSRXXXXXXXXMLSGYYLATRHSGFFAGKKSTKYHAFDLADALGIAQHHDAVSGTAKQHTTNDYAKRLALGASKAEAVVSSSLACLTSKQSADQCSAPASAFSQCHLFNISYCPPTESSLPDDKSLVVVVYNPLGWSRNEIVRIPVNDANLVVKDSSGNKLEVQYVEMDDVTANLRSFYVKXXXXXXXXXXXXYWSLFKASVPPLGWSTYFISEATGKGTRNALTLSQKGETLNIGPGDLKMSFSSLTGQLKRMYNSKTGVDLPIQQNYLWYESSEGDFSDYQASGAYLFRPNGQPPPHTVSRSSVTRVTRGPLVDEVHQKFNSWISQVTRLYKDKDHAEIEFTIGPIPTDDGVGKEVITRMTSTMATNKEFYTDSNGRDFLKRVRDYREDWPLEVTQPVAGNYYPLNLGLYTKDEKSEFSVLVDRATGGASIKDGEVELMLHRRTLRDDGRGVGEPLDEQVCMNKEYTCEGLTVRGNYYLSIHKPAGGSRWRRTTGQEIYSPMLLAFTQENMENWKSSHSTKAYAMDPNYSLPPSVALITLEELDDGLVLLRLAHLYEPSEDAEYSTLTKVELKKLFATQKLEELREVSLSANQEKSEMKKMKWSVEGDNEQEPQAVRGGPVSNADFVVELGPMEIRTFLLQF
How it was run: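 Jack bean α-mannosidase (0.1 U/cm3) was preincubated with inhibitor for 1 h at 37 °C. Substrate was 10 mM p-nitrophenyl α-D-mannopyranoside in 100 mM citrate pH 4.5, reacted 10 min at 37 °C. The reaction was stopped with 200 mM borate pH 9.8 and absorbance read at 420 nm. Ki came from Lineweaver–Burk plots; average of five assays. NI means under 50% inhibition at 1 mM.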

[3] = Inhibition of bovine liver beta-glucosidase using 10 mM p-nitrophenyl-[…]-D-glucopyranoside as substrate; design: species or system Bos taurus
[4] = Cytotoxicity against Swiss albino mouse Splenocytes assessed as cell proliferation at 0.5 to 5 uM after 72 hrs by MTT assay; assay type: cell-based; settings: splenocyte
How it was run: (§3)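 Swiss albino mouse splenocytes (2 × 10^6 cells/well) were treated with Con A alone or with test samples at final 0.5, 1, 2.5 and 5 μM. Con A is given as final 10 μg/mL in methods and 10 μM in text. Cells were held 72 h at 37 °C, 5% CO2, in RPMI with 10% FCS, then read by MTT. Values are % of Con A-treated cells (100%), mean ± SEM, n = 5.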

Splenocyte [5] = assay: Immunostimulating activity in Swiss albino mouse Splenocytes assessed as increase in ConA-induced cell proliferation upto 5 uM after 72 hrs by MTT assay; assay type: functional, cell-based
How it was run: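 Splenocytes (2 × 10^6/well) from Swiss albino mice were treated with Con A (methods give final 10 μg/mL; results give 10 μM), alone or with compound at final 0.5, 1, 2.5 and 5 μM. Incubation was 72 h at 37 °C, 5% CO2, in RPMI with 10% FCS. Readout by MTT, expressed as % of Con A-treated cells (100%); mean ± SEM, n = 5.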

Splenocyte [6] = assay: Immunostimulating activity in Swiss albino mouse Splenocytes assessed as increase in IL-6 secretion at 5 uM by ELISA in presence of 10 uM ConA relative to control; assay type: functional
How it was run: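 Supernatants came from splenocytes (2 × 10^6/well) treated with Con A 10 μM plus compound at 5 μM. IL-6 was measured by ELISA: samples 2 h at 37 °C, biotinylated antibody 1 h, then streptavidin–HRP and substrate developed in the dark. Read at 550 nm with 450 nm correction and quantified from an IL-6 standard curve; mean ± SEM, n = 5.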

[7] = Inhibition of aspergillus niger alpha-galactosidase using 10 mM p-nitrophenyl-alpha-D-galactopyranoside as substrate; how it was run: as §1
Splenocyte [8] = assay: Immunostimulating activity in Swiss albino mouse Splenocytes assessed as decrease in ConA-induced IL-4 secretion at 5 uM by ELISA; assay type: functional
Splenocyte [9] = assay: Immunostimulating activity in Swiss albino mouse Splenocytes assessed as ConA-induced cell proliferation > 5 uM after 72 hrs by MTT assay; assay type: functional, cell-based
Splenocyte [10] = assay: Immunostimulating activity in Swiss albino mouse Splenocytes assessed as increase in ConA-induced IFN-gamma secretion at 5 uM by ELISA; assay type: functional, cell-based
How it was run: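 Splenocyte supernatants (2 × 10^6 cells/well) were collected after 24 h stimulation with Con A 10 μM alone or with compound at 5 μM. Unstimulated cells served as control. IFN-γ was quantified by sandwich ELISA; mean ± SEM, n = 5.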

Oryza sativa = assay: Inhibition of rice alpha-glucosidase at 1 mM using 10 mM p-nitrophenyl-alpha-D-glucopyranoside as substrate
How it was run: as §2, with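 “nm. NI means no 50% inhibition at 1 mM.” for “nm.”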

Splenocyte [11] = assay: Immunostimulating activity in Swiss albino mouse Splenocytes assessed as increase in IL-6 secretion at 2.5 uM by ELISA in presence of 10 uM ConA relative to control; assay type: functional
How it was run: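 Splenocytes (2 × 10^6 cells/well) were stimulated with 10 μM Con A plus compound (2.5 or 5 μM). Supernatant IL-6 was measured by sandwich ELISA: sample 2 h at 37 °C, biotinylated antibody 1 h, streptavidin–HRP, then substrate in the dark. Absorbance was read at 550 nm with 450 nm correction against an IL-6 standard curve. Mean ± SEM, n = 5.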

Alpha-mannosidase = biological target: T3, Alpha-mannosidase (Canavalia ensiformis, UniProt C0HJB3); assay: Inhibition of jack bean alpha-mannosidase using 10 mM p-nitrophenyl-alpha-D-mannopyranoside as substrate
T3 sequence (C0HJB3 whole entry): T2 sequence (whole entry)
How it was run: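 Jack bean α-mannosidase (0.1 U cm−3) was preincubated with compound 1 h at 37 °C. Reaction used 10 mM p-nitrophenyl-α-D-mannopyranoside in 100 mM citrate pH 4.5, 10 min at 37 °C, stopped with 200 mM borate pH 9.8. Read at 420 nm. IC50 and Ki were determined, Ki from Lineweaver–Burk double-reciprocal plots. Mean of five assays.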

Splenocyte [12] = assay: Immunostimulating activity in Swiss albino mouse Splenocytes assessed as increase in ConA-induced cell proliferation upto 2.5 uM after 72 hrs by MTT assay; assay type: functional, cell-based; how it was run: as §3
Splenocyte [13] = assay: Immunostimulating activity in Swiss albino mouse Splenocytes assessed as increase in ConA-induced IFN-gamma secretion at 2.5 uM by ELISA; assay type: functional, cell-based
How it was run: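 IFN-γ was measured by ELISA in supernatants of splenocytes (2 × 10^6 cells/well). Cells were unstimulated, stimulated with Con A (10 μM), or given Con A plus compound (2.5 or 5 μM) for 24 h. Mean ± SEM, n = 5.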

Splenocyte [14] = assay: Immunostimulating activity in Swiss albino mouse Splenocytes assessed as decrease in ConA-induced IL-4 secretion at 2.5 uM by ELISA; assay type: functional
How it was run: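 Supernatants came from Con A-stimulated splenocytes (2 × 10^6 cells/well) with compound at 2.5 or 5 μM. They were spun 2000g for 5 min and stored at −70 °C. IL-4 was measured by ELISA: sample 2 h at 37 °C, then peroxidase conjugate 1 h, substrate developed in the dark. Absorbance was read at 550 nm with 450 nm correction and quantified from an IL-4 standard curve. n = 5.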

| SMILES | IC50 (Beta-galactosidase) | Ki (Beta-galactosidase) | inhibition [2] | IC50 [3] | Ki [3] | Activity [4] | Activity (Splenocyte [5]) | fold change (FC) (Splenocyte [6]) | IC50 [7] | Ki [7] | inhibition at 5 µM (Splenocyte [8]) | Activity (Splenocyte [9]) | Activity (Splenocyte [10]) | inhibition (Oryza sativa) | fold change (FC) (Splenocyte [11]) | IC50 (Alpha-mannosidase) | Ki (Alpha-mannosidase) | Activity (Splenocyte [12]) | Activity (Splenocyte [13]) | inhibition at 2.5 µM (Splenocyte [14]) | other results |
| --- | --- | --- | --- | --- | --- | --- | --- | --- | --- | --- | --- | --- | --- | --- | --- | --- | --- | --- | --- | --- | --- |
| OCCN1C[C@H](O)[C@@H](O)[C@H](O)[C@H]1CO [MIGLITOL] | 200 µM | 100000 nM | < 50% | 342 µM | 32 µM |  |  |  |  |  |  |  |  |  |  |  |  |  |  |  | inhibition (Aspergillus niger): < 50%; IC50 [1]: 100 nM; Ki [1]: 60 nM |
| OC[C@]12CCCN1C[C@H](O)[C@@H](O)[C@@H]2O | 3.6 µM | 1500 nM | < 50% | 116 µM | 95 µM | Non-toxic | Active | 4.1 | 130 nM | 90 nM | 31% | inactive | Active | < 50% |  |  |  |  |  |  |  |
| O=C1CC[C@@]2(CO)[C@@H](O)[C@H](O)[C@@H](O)CN12 | 5.6 µM | 2400 nM |  | 39 µM | 19 µM | Non-toxic |  |  | 130000 nM | 14000 nM |  | inactive |  | < 50% | 9 | 75 nM | 43 nM | Active | Active | 47% |  |
| OC[C@@]12CCCN1C[C@H](O)[C@@H](O)[C@@H]2O | 2.3 µM | 1000 nM | < 50% | 202 µM | 102 µM | Non-toxic | Active | 4.4 | 240 nM | 540 nM | 34% | inactive | Active | < 50% |  |  |  |  |  |  |  |
| OC[C@@]12CCCN1C[C@@H](O)[C@@H](O)[C@@H]2O | 1.2 µM | 500 nM | < 50% | 156 µM | 86 µM | Non-toxic | Active | 3.7 | 630 nM | 440 nM | 31% | inactive | Active | < 50% |  |  |  |  |  |  |  |
| O=C1CC[C@@]2(CO)[C@@H](O)[C@H](O)[C@H](O)CN12 | 7.2 µM | 3100 nM |  | 46 µM | 24 µM | Non-toxic |  |  | 630000 nM | 68000 nM |  | inactive |  | < 50% | 8.2 | 1300 nM | 900 nM | Active | Active | 34% |  |
